Results: ChEMBL document CHEMBL1144854, “Synthesis and biological evaluation of novel 6-substituted 5-alkyl-2-(arylcarbonylmethylthio)pyrimidin-4(3H)-ones as potent non-nucleoside HIV-1 reverse transcriptase inhibitors” (Bioorg Med Chem, 2008)
Activity calls are given as the source filed them. The rule behind the calls is not given here.

Tests used:
[1] = system: Human immunodeficiency virus 1; experiment: Antiviral activity against HIV1 3B infected in MT4 cells by MTT; format: functional, organism-based; conditions: Human immunodeficiency virus 1, 3B
Outline: (§1)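 MT-4 cells at 1 × 10^5 cells/mL were infected at MOI 0.02 with virus stocks pre-titrated in MT-4 cells (CCID50) and immediately plated onto serial compound dilutions. Compound stocks were 50 mM in DMSO. Viable cells were counted by MTT after 4 days at 37 °C. EC50 is the concentration giving 50% protection from viral cytopathicity, as the mean of ≥2 separate experiments.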

[2] = Selectivity index, ratio of CC50 for human MT4 cells to EC50 for HIV1 3B; format: functional
[3] = system: Human immunodeficiency virus 2; experiment: Antiviral activity against HIV2 ROD infected in MT4 cells by MTT; format: functional, organism-based; conditions: Human immunodeficiency virus 2, ROD; outline: as §1
[4] = Cytotoxicity against human MT4 cells; format: cell-based
Outline: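 Uninfected MT-4 cells were run in parallel with the antiviral plates: serial compound concentrations from 50 mM DMSO stocks, 4 days at 37 °C, viability by MTT. CC50 is the concentration cutting viability by 50%, as the mean of ≥2 separate experiments.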

[5] = system: Human immunodeficiency virus 1; experiment: Antiviral activity against HIV1 RES056 infected in MT4 cells by MTT; format: functional, organism-based; conditions: Human immunodeficiency virus 1, RES056, MT4; outline: as §1
[6] = Selectivity index, ratio of CC50 for human MT4 cells to EC50 for HIV1 RES056
MT4 = experiment: as above

COc1ccc(C(=O)CSc2nc(C(c3ccccc3)c3ccccc3)c(C)c(=O)[nH]2)cc1
EC50 [1]: 1.38 µM
Ratio CC50/EC50 [2]: >199
EC50 [3]: > 274 µM
CC50 [4]: > 274 µM

CC(C)Nc1cccnc1N1CCN(C(=O)c2cc3cc(NS(C)(=O)=O)ccc3[nH]2)CC1 [DELAVIRDINE]
EC50 [1]: 0.072 µM
Ratio CC50/EC50 [2]: >50
CC50 [4]: > 3.62 µM
EC50 [5]: > 3.62 µM

COc1ccc(C(=O)CSc2nc(Cc3cc(C(F)(F)F)cc(C(F)(F)F)c3)c(C)c(=O)[nH]2)cc1
EC50 [1]: 46.1 µM
Ratio CC50/EC50 [2]: >5
EC50 [3]: > 242 µM
CC50 [4]: > 242 µM

CCc1c(Cc2cccc(Br)c2)nc(SCC(=O)c2ccc(OC)cc2)[nH]c1=O
EC50 [1]: 0.16 µM
Ratio CC50/EC50 [2]: 887
EC50 [3]: > 142 µM
CC50 [4]: 142 µM

CCc1c(Cc2cc(C)cc(C)c2)nc(SCC(=O)c2ccc(OC)cc2)[nH]c1=O
EC50 [1]: 0.018 µM
Ratio CC50/EC50 [2]: >=13278
EC50 [3]: 52.8 µM
CC50 [4]: ≥ 239 µM
EC50 [5]: > 239 µM

CCc1c(Cc2cc(C(F)(F)F)cc(C(F)(F)F)c2)nc(SCC(=O)c2ccc(OC)cc2)[nH]c1=O
EC50 [1]: 0.79 µM
Ratio CC50/EC50 [2]: >299
EC50 [3]: > 236 µM
CC50 [4]: > 236 µM

CCc1c(Cc2ccc(-c3ccccc3)cc2)nc(SCC(=O)c2ccc(OC)cc2)[nH]c1=O
EC50 [1]: > 266 µM
EC50 [3]: > 266 µM
CC50 [4]: > 266 µM

CCc1c(Cc2ccc(Br)cc2)nc(SCC(=O)c2ccc(OC)cc2)[nH]c1=O
EC50 [1]: 7.94 µM
Ratio CC50/EC50 [2]: >33
EC50 [3]: > 264 µM
CC50 [4]: > 264 µM

Cc1c(Cc2cccc3ccccc23)nc(SCC(=O)c2ccccc2)[nH]c1=O
EC50 [1]: 0.22 µM
Ratio CC50/EC50 [2]: >=1386
EC50 [3]: ≥ 42.2 µM
CC50 [4]: ≥ 305 µM

COc1ccc(C(=O)CSc2nc(Cc3c(Cl)cccc3Cl)c(C)c(=O)[nH]2)cc1
EC50 [1]: 0.044 µM
Ratio CC50/EC50 [2]: >6318
EC50 [3]: > 278 µM
CC50 [4]: > 278 µM

O=C1Nc2ccc(Cl)cc2C(C#CC2CC2)(C(F)(F)F)O1 (single isomer, unassigned) [EFAVIRENZ]
CC50 [4]: > 6.34 µM

COc1ccc(C(=O)CSc2nc(Cc3cccc(O)c3)c(C)c(=O)[nH]2)cc1
EC50 [1]: 4.44 µM
Ratio CC50/EC50 [2]: 16
EC50 [3]: > 59 µM
CC50 [4]: 70 µM

CCc1c(Cc2cc(C)cc(C)c2)nc(SCC(=O)c2ccccc2)[nH]c1=O
EC50 [1]: 0.01 µM
Ratio CC50/EC50 [6]: >16
Ratio CC50/EC50 [2]: >31800
EC50 [3]: 154 µM
CC50 [4]: > 318 µM
EC50 [5]: 19.8 µM

COc1ccc(C(=O)CSc2nc(Cc3ccccc3Br)c(C)c(=O)[nH]2)cc1
EC50 [1]: 0.63 µM
Ratio CC50/EC50 [2]: >432
EC50 [3]: > 272 µM
CC50 [4]: > 272 µM

COc1ccc(C(=O)CSc2nc(Cc3cccc(Br)c3)c(C)c(=O)[nH]2)cc1
EC50 [1]: 0.89 µM
Ratio CC50/EC50 [2]: >=220
EC50 [3]: 203 µM
CC50 [4]: ≥ 196 µM

COc1ccc(C(=O)CSc2nc(Cc3cc(C)cc(C)c3)c(C)c(=O)[nH]2)cc1
EC50 [1]: 0.054 µM
Activity (MT4): inactive
Ratio CC50/EC50 [2]: >5704
EC50 [3]: 60.6 µM
CC50 [4]: > 308 µM
EC50 [5]: > 308 µM

CCc1c(C(c2ccccc2)c2ccccc2)nc(SCC(=O)c2ccc(OC)cc2)[nH]c1=O
EC50 [1]: 3.49 µM
Ratio CC50/EC50 [2]: >76
EC50 [3]: > 266 µM
CC50 [4]: > 266 µM

Cc1cn([C@H]2C[C@H](N=[N+]=[N-])[C@@H](CO)O2)c(=O)[nH]c1=O [ZIDOVUDINE]
EC50 [1]: 0.005 µM
Ratio CC50/EC50 [6]: >15592
Ratio CC50/EC50 [2]: >17990
CC50 [4]: > 93.5 µM
EC50 [5]: 0.006 µM

COc1ccc(C(=O)CSc2nc(Cc3ccc(Br)cc3)c(C)c(=O)[nH]2)cc1
EC50 [1]: 8.97 µM
Ratio CC50/EC50 [2]: >30
EC50 [3]: ≥ 226 µM
CC50 [4]: > 272 µM

CCc1c(Cc2ccccc2Br)nc(SCC(=O)c2ccc(OC)cc2)[nH]c1=O
EC50 [1]: 0.04 µM
Ratio CC50/EC50 [2]: 4675
EC50 [3]: > 187 µM
CC50 [4]: 187 µM
